This note sets out measurements from paper PMC4257110 (International Journal of Nanomedicine, 2014).

Values after ≈ are worked out from the molar mass of the structure shown.

Broadly, the solubility is the concentration that dissolves in the medium under given conditions.

Data set [1] is described as follows: In vitro release of TS IIA, Sal B and PNS from PLGA NPs and of free drugs. Type of data set: physicochemical. Particulars: saline containing 0.2% SDS, dialysis, 37°C; for released from NPs: PLGA NPs loaded with TS IIA, Sal B, PNS, within 72 hours; for free drug released: free drugs (control), first 6 hours. The essentials:
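Dialysis release: a sealed bag with sample dispersed in 2.0 mL saline plus 0.2% (w/v) SDS was immersed in 30 mL of the same medium at 37°C with horizontal shaking at 100 rpm. 1 mL of medium was withdrawn at set intervals and drug content measured by HPLC.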

Data set [2] is described as follows: Pharmacokinetics of TS IIA, Sal B and PNS. The conditions noted are these: RW administration, NPs versus compound solution, not dose-normalised. Type of data set: in vivo, guinea pigs. The essentials:
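Guinea pigs (250–300 g; 78, two groups) received round-window dosing of loaded PLGA NPs (12.43 μg/kg TS IIA, 766.38 μg/kg Sal B, 1.05/2.08/2.31 mg/kg R1/Rg1/Rb1) or solution in ethanol/glycerol/PEG 400 2:1:2 (0.73, 8, 3.13/4.38/3.82 mg/kg); saline blank. At 0.17–36 h under anesthesia, perilymph was drawn through the RWM and plasma taken from cardiac blood. Acetic ether (TS IIA, Sal B) or methanol (PNS) extraction, HPLC; n=3.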

The format of data set [3] is physicochemical. The conditions noted are these: PLGA NPs loaded with TS IIA, Sal B, PNS; PLGA L:G 50:50; RP-HPLC. The essentials:
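Free drug: a dialysis bag (8–14 kDa cutoff) holding 2 mL saline with 0.2% SDS was placed in 25 mL nanosuspension for 12 h, and the bag contents were assayed by HPLC. Total drug: 1 mL nanosuspension dissolved in acetonitrile, extracted with methanol, 0.22-μm filtered. C18 column, 25°C, acetonitrile/0.05% phosphoric acid gradient, 1.0 mL/min, 203 nm (PNS) or 280 nm (TS IIA, Sal B). EE calculated from free and total drug.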

Data set [4] can be described thus: In vitro release of coumarin-6 from PLGA NPs. The conditions noted are these: PBS (pH 7.4), 72 hours, 37°C. The data set is classed as physicochemical. The essentials: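 A dialysis bag holding 3.0 mL nanosuspension plus 2.0 mL PBS pH 7.4 sat in 15 mL PBS pH 7.4 at 37°C, stirred at 100 rpm. At set time points 1 mL of medium was withdrawn and replaced with fresh medium, and coumarin-6 was quantified by HPLC.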

The format of data set [5] is in vivo, guinea pigs.
Data set [6] in a line: Maximum solubility in mixed solvents. The data set is classed as physicochemical. The conditions noted are these: mixed solvents (ethanol/glycerol/PEG 400 = 2:1:2), organic solvent or mixture.
Where [7] appears, read: PL, guinea pigs, RW administration, NPs versus solution.

Regarding `CC(C)=CCC[C@](C)(O[C@@H]1O[C@H](CO[C@@H]2O[C@H](CO)[C@@H](O)[C@H](O)[C@H]2O)[C@@H](O)[C@H](O)[C@H]1O)[C@H]1CC[C@]2(C)[C@@H]1[C@H](O)C[C@@H]1[C@@]3(C)CC[C@H](O[C@@H]4O[C@H](CO)[C@@H](O)[C@H](O)[C@H]4O[C@@H]4O[C@H](CO)[C@@H](O)[C@H](O)[C@H]4O)C(C)(C)[C@@H]3CC[C@]12C` [Rb1, ginsenoside Rb1], in data set [1], the “released from NPs” value amounted to 76.0% and the free drug released was above 79%. Moreover, in data set [2], the “AUC0–t in the PL, NPs greater compared with compound solution” value was 7.1 fold and the “Cmax in the PL, NPs higher compared with compound solution” value is given as 16.7 fold. Also, the “entrapment efficiency of the NPs” value in data set [3] was 93.56%.
The corresponding values for `CC(C)=CCC[C@](C)(O[C@@H]1O[C@H](CO)[C@@H](O)[C@H](O)[C@H]1O)[C@H]1CC[C@]2(C)[C@@H]1[C@H](O)C[C@@H]1[C@@]3(C)CC[C@H](O)C(C)(C)[C@@H]3[C@@H](O[C@@H]3O[C@H](CO)[C@@H](O)[C@H](O)[C@H]3O[C@@H]3OC[C@@H](O)[C@H](O)[C@H]3O)C[C@]12C` [R1, notoginsenoside R1] are “completely released”, above 79%, 4.0 fold, 14.4 fold and 37.87%.
The corresponding values for `CC(C)=CCC[C@](C)(O[C@@H]1O[C@H](CO)[C@@H](O)[C@H](O)[C@H]1O)[C@H]1CC[C@]2(C)[C@@H]1[C@H](O)C[C@@H]1[C@@]3(C)CC[C@H](O)C(C)(C)[C@@H]3[C@@H](O[C@@H]3O[C@H](CO)[C@@H](O)[C@H](O)[C@H]3O)C[C@]12C` [Rg1, ginsenoside Rg1] are 76.2%, above 79%, 3.1 fold, 10.0 fold and 44.98%.
In the case of `CCN(CC)c1ccc2cc(-c3nc4ccccc4s3)c(=O)oc2c1` [coumarin-6], in data set [4], the “in vitro cumulative release of coumarin-6 from the NPs” value is given as below 2%. Besides, in data set [5] (setting [7]), the “AUC0–t in PL, NPs higher than coumarin-6 solution” value was determined as 4.7 fold and the “Cmax in PL, NPs higher than coumarin-6 solution” value is 10.9 fold. The “time up to which coumarin-6 was found in the PL” value in data set [5] (RW administration of coumarin-6 NPs) was “up to 96 hours”. Moreover, the “time after which no coumarin-6 was detected in PL” value in data set [5] (RW administration of coumarin-6 solution) was 36 h. The “coumarin-6 detected in the plasma” value in data set [5] (plasma of several guinea pigs, RW administration of coumarin-6 NPs or solution) is given as “An infinitesimal amount”.
Turning to `Cc1coc2c1C(=O)C(=O)c1c-2ccc2c1CCCC2(C)C` [TS IIA, tanshinone IIA], in data set [1], the “released from NPs” value came to 23.6% and the free drug released is above 79%. Also, the solubility in data set [6] came to 1830 µg/mL (≈ 6.22 mM). For the same compound, in data set [3], the “entrapment efficiency of the NPs” value was 91.81%.
Take salvianolic acid B [Sal B]: in data set [1], the “released from NPs” value is on record as 93.0% and the free drug released is above 79%. Moreover, in data set [3], the “entrapment efficiency of the NPs” value stood at 92.88%.
